Results: ChEMBL document CHEMBL3351938, “C5-Alkyl-2-methylurea-Substituted Pyridines as a New Class of Glucokinase Activators” (ACS Med Chem Lett, 2014)
Active and inactive are the calls of the source. No cut-off for these calls is given here.

What follows are compounds tested against T1, Hexokinase-4 (Homo sapiens) (UniProt P35557) (assay: Activity of activated human recombinant Glucokinase assessed as maximum glucose phosphorylation measured over 5 mins by spectrophotometry relative to unactivated enzyme).
T1 sequence (whole entry): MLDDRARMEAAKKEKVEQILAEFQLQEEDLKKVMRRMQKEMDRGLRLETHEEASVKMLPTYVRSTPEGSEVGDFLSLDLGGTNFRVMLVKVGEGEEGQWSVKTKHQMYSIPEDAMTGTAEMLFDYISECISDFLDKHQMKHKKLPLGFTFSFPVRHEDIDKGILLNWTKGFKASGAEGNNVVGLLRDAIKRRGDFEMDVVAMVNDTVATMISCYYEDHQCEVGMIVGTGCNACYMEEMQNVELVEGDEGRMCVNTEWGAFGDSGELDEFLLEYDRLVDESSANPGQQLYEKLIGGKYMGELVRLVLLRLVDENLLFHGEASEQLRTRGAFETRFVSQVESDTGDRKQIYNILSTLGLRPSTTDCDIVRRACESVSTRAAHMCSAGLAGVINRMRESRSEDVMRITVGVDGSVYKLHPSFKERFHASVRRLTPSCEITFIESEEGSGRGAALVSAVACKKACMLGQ
Method in brief: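 Recombinant human GK; V_max is the maximal velocity of glucose phosphorylation by activated GK divided by that of unactivated GK; n = 2.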

Row | Ratio | Structure (SMILES)
1 | 0.71 | CCn1nc(COC)cc1Oc1cc(CC2CCOCC2)cnc1NC(=O)NC
2 | 0.71 | CCn1nccc1Oc1cc(C[C@H]2CC[C@](C)(O)CC2)cnc1NC(=O)NC
3 | 0.78 | CCn1nccc1Oc1cc(CN2CCOCC2)cnc1NC(=O)NC
4 | 0.8 | CCn1nccc1Oc1cc(C[C@H]2C[C@@](C)(O)C2)cnc1NC(=O)NC
5 | 0.79 | CCn1nccc1Oc1cc(C[C@H]2CC[C@H](O)CC2)cnc1NC(=O)NC
6 | 0.75 | CCn1nccc1Oc1cc(CCCC(C)(C)O)cnc1NC(=O)NC
7 | 0.78 | CCc1ncccc1Oc1cc(CCCOC)cnc1NC(=O)NC
8 | 0.8 | CCn1nccc1Oc1cc(CC2CCOCC2)cnc1NC(=O)NC
9 | 0.7 | CCOCCc1cnc(NC(=O)NC)c(Oc2cccnc2CC)c1
10 | 0.78 | CCn1nccc1Oc1cc(C[C@@H]2CCO[C@@H](COC)C2)cnc1NC(=O)NC
11 | 0.86 | CCc1ncccc1Oc1cc(CCCCO)cnc1NC(=O)NC
12 | 0.88 | CCn1nccc1Oc1cc(C[C@H]2C[C@@H](O)C2)cnc1NC(=O)NC

Second part, the compound before the results:

Row | Structure (SMILES) | Ratio
13 | CCc1ncccc1Oc1cc(CCCC(C)(C)O)cnc1NC(=O)NC | 0.73
14 | CCn1nccc1Oc1cc(C[C@H]2CC[C@@H](O)CC2)cnc1NC(=O)NC | 0.66
15 | CCn1nccc1Oc1cc(CCCCOC)cnc1NC(=O)NC | 0.83
16 | CCc1ncccc1Oc1cc(CC2CCCCC2)cnc1NC(=O)NC | 0.73
17 | CCc1ncccc1Oc1cc(CC(C)C)cnc1NC(=O)NC | 0.82
18 | CNC(=O)Nc1ncc(CC2CCOCC2)cc1Oc1ccnn1C(C)C | 0.6
19 | CCn1nccc1Oc1cc(C[C@H]2CCO[C@H](COC)C2)cnc1NC(=O)NC | 0.76
20 | CCn1nccc1Oc1cc(C[C@H]2C[C@H](O)C2)cnc1NC(=O)NC | 0.96
21 | CCc1ncccc1Oc1cc(CC2CCOCC2)cnc1NC(=O)NC | 0.75
22 | CCc1ncccc1Oc1cc(CCCCOC)cnc1NC(=O)NC | 0.74
23 | CCn1nccc1Oc1cc(C(O)C2CCOCC2)cnc1NC(=O)NC (stereo unspecified) | 0.82
24 | CCn1nccc1Oc1cc(C[C@H]2CC[C@@](C)(O)CC2)cnc1NC(=O)NC | 0.82

What follows are compounds tested on Mus musculus (assay: Antidiabetic activity in C57Bl/6 mouse assessed as reduction in blood glucose AUC at 30 mg/kg, po administered 30 mins prior glucose challenge by oral glucose tolerance test).
Format: functional, organism-based
Parameters: dose 30 mg/kg
Method in brief: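 Oral dose–response OGTT in C57Bl/6 mice at 3, 10 and 30 mg/kg; blood glucose area-under-curve assessed; significance versus vehicle by two-way ANOVA.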

Row | Structure (SMILES) | Activity
25 | CCn1nccc1Oc1cc(CC2CCOCC2)cnc1NC(=O)NC | Active

These compounds were tested on Mus musculus (assay: Antidiabetic activity in fasted ob/ob mouse assessed as reduction in blood glucose AUC compound administered orally 30 mins prior glucose challenge by oral glucose tolerance test relative to control).
Format: functional, organism-based
Method in brief: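 OGTT in fasted ob/ob mice with oral doses of 0.3, 1, 3 and 10 mg/kg; blood glucose AUC compared to vehicle by two-way ANOVA.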

Row | Structure (SMILES) | Activity
26 | CCn1nccc1Oc1cc(C[C@H]2C[C@](C)(O)C2)cnc1NC(=O)NC | Dose-dependent effect
